High-throughput results: PubChem BioAssay, several laboratories
AHR act: human AHR activation. P35869. AHR-responsive luciferase reporter cells, luminescence. activation, % at 5 µM. 320,000 compounds, 2.5% hits. AID 2796; in the data active = activation above about 47%;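 note: 0% = vehicle wells and 100% = reference agonist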
Target sequence (P35869 whole entry, looked up): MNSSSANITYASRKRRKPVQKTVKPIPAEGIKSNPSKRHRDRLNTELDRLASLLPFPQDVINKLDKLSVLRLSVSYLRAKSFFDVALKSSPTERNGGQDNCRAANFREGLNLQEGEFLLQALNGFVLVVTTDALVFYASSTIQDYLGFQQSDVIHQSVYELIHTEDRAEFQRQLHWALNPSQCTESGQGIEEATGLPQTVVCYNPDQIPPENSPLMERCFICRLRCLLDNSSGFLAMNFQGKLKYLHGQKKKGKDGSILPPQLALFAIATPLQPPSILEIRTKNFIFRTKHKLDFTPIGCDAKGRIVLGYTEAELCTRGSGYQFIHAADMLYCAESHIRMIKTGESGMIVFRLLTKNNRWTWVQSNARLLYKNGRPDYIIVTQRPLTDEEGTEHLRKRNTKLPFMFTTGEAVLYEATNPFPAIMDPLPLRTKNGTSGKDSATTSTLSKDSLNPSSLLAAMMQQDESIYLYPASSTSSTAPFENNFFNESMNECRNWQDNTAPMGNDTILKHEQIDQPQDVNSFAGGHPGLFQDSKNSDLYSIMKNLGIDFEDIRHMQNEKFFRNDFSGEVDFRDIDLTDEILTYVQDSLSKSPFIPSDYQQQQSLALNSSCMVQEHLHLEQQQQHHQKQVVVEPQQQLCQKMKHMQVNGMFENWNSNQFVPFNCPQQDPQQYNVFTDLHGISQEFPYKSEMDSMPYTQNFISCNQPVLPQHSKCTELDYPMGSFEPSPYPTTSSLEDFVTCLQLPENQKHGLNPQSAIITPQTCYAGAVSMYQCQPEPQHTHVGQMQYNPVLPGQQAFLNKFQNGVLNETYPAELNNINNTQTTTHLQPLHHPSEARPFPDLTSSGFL
H9c2 TAG inh: triacylglycerol accumulation inhibition. H9c2 cells, Nile Red lipid (TAG) fluorescence; cells loaded with 200 µM oleic acid. inhibition, % at 12.5 µM. 230,000 compounds, 0.66% hits;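 active = pattern-corrected inhibition of lipid staining of at least 50% with the nuclear-stain viability signal not falling by more than 50%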;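 note: 0% = DMSO wells and 100% = triacsin C control wells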
Efflux pump inh: blocks antifungal efflux pumps in multiplex yeast assay; inhibition, % at 10 µM; 330,000 compounds, 0.44% hits; AID 485275; S. cerevisiae Candida pump triplex, Nile Red efflux;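 active = plate passing quality check with inhibition over a set limit, or well fluorescence over plate mean plus 4 SD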;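 note: Nile Red retained in pooled yeast measured as flow cytometry median fluorescence; 0% = buffer negative control and 100% = Enniatin B positive control; higher means more Nile Red kept so more efflux inhibition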
Tb MetRS inh: blocks T. brucei methionyl-tRNA synthetase activity. 360,000 compounds, 0.4% hits. purified T. brucei MetRS, ATP depletion, Kinase-Glo luminescence. AID 624268. inhibition, % at 11.9 µM;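 active = inhibition above a per-plate cutoff of the control wells' mean inhibition plus 3 SD, cut at about 5.5% in these data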;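 note: 0% = DMSO wells median and 100% = median of wells with control inhibitor compound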
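Dosing: 11.9 µM single point; system: parasite MetRS enzyme; technique: luminescence of leftover ATP; times: 15 min enzyme-compound preincubation, 2 h reaction, 10 min detection, 25 °C; replicates: each compound tested once; read-out basis: percent inhibition relative to median high and low control wells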
SMARCA2 activ: increases SMARCA2 function in MMTV reporter cells. MG213 cells, MMTV-luciferase reporter, dexamethasone, overnight. activation, % at 9.1 µM. 370,000 compounds, 1% hits; in the data active = activation above about 7.8%;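 note: 0% = vehicle wells and 100% = reference activator wells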
The depositor's hits bear a star; x = not tested or not shown. An excerpt weighted towards active compounds, which were near 4.1% of everything screened.

SMILES	AHR act	H9c2 TAG inh	Efflux pump inh	Tb MetRS inh	SMARCA2 activ
Cc1nnc(C)n1/N=C/c1ccc(O)cc1	-4	9	0	0	1
CCCCCCCCNC(=O)C1CSCCS(=O)(=O)N1Cc1ccc(F)cc1 (centres undefined)	x	x	x	x	-4
CC(=O)CC[C@@H]1CC[C@]2(CCCN(C(=O)C3CCCCC3)C2)O1	x	x	x	x	-3
Cc1cccc(OCC(=O)NC(C)C(=O)N/N=C/c2c(OCc3ccccc3)ccc3ccccc23)c1 (centres undefined)	88*	x	0	0	x
CCCc1nnc(NC(=O)OCC)s1	74*	2	0	-1	-1
O=C(NCCc1ccccc1)OCc1cn(-c2ccc(F)cc2)nn1	x	x	x	x	-2
CSc1ccc(-c2sc(Nc3ccccc3)n[n+]2-c2ccccc2)cc1	65*	-3	0	0	x
O=C(Nc1nccs1)c1cn2ccccc2n1	62*	-10	0	-1	6
Cn1c(SCC(=O)NCc2ccc3c(c2)OCO3)ncc(C(=O)Nc2ccc(F)cc2)c1=O	49*	-6	0	0	-1
CCN1CCN(c2cc(C)c3cc(NC(=O)c4ccc5c(c4)OCO5)ccc3n2)CC1	0	17	0	0	4
Cc1cc2c(c(=O)o1)[C@@]1(C(=O)N(C)c3cc(Br)ccc31)C1=C(CCCC1=O)O2	x	x	x	x	-7
Cc1cc(C)nc(NC(=O)c2ccc(C)c([N+](=O)[O-])c2)n1	72*	-4	0	-1	0
O=C(Nc1cccc(C(F)(F)F)c1)c1cccnc1NCCO	52*	17	0	0	-2
O=C(N/N=C/c1cccnc1)c1cccc(NC(=O)c2cccc(Br)c2)c1	76*	x	0	0	-2
O=C1c2cccc3cccc(c23)C(=O)N1CCN1CCN(C(=S)Nc2ccc(F)cc2)CC1	106*	x	0	x	x
O=C(CSc1nnc(-c2ccccc2)o1)Nc1ccccc1F	9	-11	0	0	1
O=C(NC(=S)Nc1ccc2c(c1)OCO2)c1ccc(Cl)cc1	53*	x	0	0	6
Oc1ccccc1C=NC(N=Cc1ccccc1O)c1ccccc1O (centres undefined)	x	x	x	x	-5
COc1ccccc1NC(=O)/C=C1\NC(=O)CS1	22	-23	0	-1	0
CCc1nonc1NC(=O)c1oc2ccc(F)cc2c1C	61*	x	0	0	-2
CSc1nc2c(c(=O)[nH]1)C(c1ccncc1)C(C(=O)OC(C)C)=C(C)N2 (centres undefined)	51*	2	0	-1	0
FC(F)(F)c1cccc(-c2nnc(-c3ccccc3)c(N3CCOCC3)n2)c1	2	x	0	-1	-2
COc1cccc(CNC(=O)CSc2nnc3c(n2)[nH]c2ccc(OC)cc23)c1	10	x	0	1	-4
O=C(CSc1nnc(-c2ccccc2)n1Cc1ccco1)Nc1ccc(OCc2ccccc2)cc1	x	x	x	x	-7
COc1ccccc1/C=C(/CC(=O)NCc1ccc2c(c1)OCO2)c1nc2ccccc2s1	81*	-14	0	-1	-2
SMILES	AHR act	H9c2 TAG inh	Efflux pump inh	Tb MetRS inh	SMARCA2 activ
Cc1ccccc1NC(=S)NNC(=O)c1ccco1	x	11	x	0	0
CN1C(=O)c2cc(NC(=O)Nc3ccccc3)ccc2OC[C@H]2O[C@@H](CC(=O)Nc3cc(F)ccc3F)CC[C@@H]21	x	x	x	x	-2
N/C(=N\c1nc2ccccc2o1)NC(=O)c1ccccc1NC(=O)c1ccccc1	66*	-4	0	0	-1
Cc1cccc(-c2nc3ccccc3c(=O)[nH]2)c1	68*	x	0	-1	1
O=C(COc1ccc2c(c1)OCO2)Nc1nncs1	69*	x	0	1	1
COCCN1Cc2cccc(C(=O)Nc3cc(OC)ccc3OC)c2C1=O	48*	-14	0	0	0
Cc1ccnc(NC(=O)c2cnc(Cl)c(Cl)c2)c1	58*	x	0	-1	1
Cc1cc(C)nc(N/N=C/c2cn[nH]c2-c2ccccc2)n1	67*	-3	0	-1	-4
COCc1cn(-c2cccc(-c3noc4c3C(=O)N(CC(=O)N3CCOCC3)CC4)c2)nn1	x	x	x	x	0
COC(=O)C1=C(C)N(Cc2ccccc2)C(=S)NC1c1cccc(Br)c1 (centres undefined)	x	x	x	x	1
Cc1oc2ccc(OC(=O)N3CCOCC3)cc2c1C(=O)OC(C)C	47*	4	0	-1	-2
COC(=O)N1CCCC1c1cccc2[nH]cc(C)c12 (centres undefined)	x	x	x	x	-5
Cn1c(O)c(N=Nc2nc(-c3ccccc3)cs2)c2ccccc21	54*	x	0	0	-1
Cc1ccc([C@H]2C[C@@H](O)[C@H](n3cc(C4CC4)nn3)CN2CC2CCCCC2)cc1	x	10	x	-2	7.8*
CCCCCCNC(=O)C1CSCCS(=O)(=O)N1Cc1ccccc1 (centres undefined)	x	x	x	x	-4
c1ccc(-c2nccc(-c3ccc4c(c3)OCO4)n2)cc1	79*	2	0	0	1
COc1ccc(C(=O)Nc2ccc(C)cn2)c(OC)c1	49*	x	0	-1	-3
COc1ccc(-c2cc(-c3ccccc3)c(C#N)c(S(C)(=O)=O)n2)cc1	0	15	0	-3	6
CC(=O)c1ccc(Nc2cc(C)nc3c(C)cccc23)cc1	49*	x	0	0	5
COC[C@@H]1CCCN1c1cccc2c1S(=O)(=O)N(C1CC1)CC[C@@H](C)O2	x	x	x	x	-2
COC(=O)[C@]12C[C@H](CC(=O)N3CCC(c4ccccc4)CC3)C(=O)N(CCC3=CCCCC3)C1=C[C@H](C(C)C)O[C@@H]2C1CC1	x	x	x	x	-5
CN1C2=NCCN2C(=O)c2ccccc21	52*	x	0	-1	-2
CN(C)c1cccc(O)c1	4	x	0	0	-3
CC(C)c1ccc(CNc2ccc3c(c2)ncn3C)cc1	63*	x	0	-1	3
COc1c2c(nc3occc13)C(CC=C(C)C)(OC)C(OC(C)=O)CC2 (centres undefined)	73*	-47	0	-1	-3
SMILES	AHR act	H9c2 TAG inh	Efflux pump inh	Tb MetRS inh	SMARCA2 activ
CCOC(=O)c1ccc(NC(=O)CSc2nc3c(c(=O)n2-c2ccccc2OC)SCC3)cc1	0	48	0	0	-1
Cc1ccc(-c2nnc(SCc3ccc([N+](=O)[O-])cc3)n2-c2ccccc2)cc1	x	x	x	x	-4
CCC1CCCN1Cn1cnc2c([nH]c3ccc(C)cc32)c1=O (centres undefined)	19	x	0	1	-1
CCCC[C@H]1C2CC(OC(=O)NCCCC(=O)OCC)C(C2)[C@H]2CCCCN21 (some centres undefined)	x	x	x	x	-2
Nc1c(-c2ccccc2)n[nH]c1-c1ccccc1	134*	x	0	0	5
Cc1sc(NC(=O)Cc2ccc3c(c2)OCO3)nc1-c1ccc2c(c1)CCN2C(=O)c1cccc(F)c1	73*	x	-1	-1	-4
CC1(C)CCC(=O)N2CC[C@H]3C[C@H](OC(=O)Nc4ccc5c(c4)OCO5)C[C@@H]1[C@H]32	60*	-20	0	0	6
Cc1cc(N2CCN(c3ccc(F)cc3)CC2)nc2cc(O)ccc12	98*	-26	0	0	1
